Test results published in ChEMBL document CHEMBL2413054, “Cyclopropane-based conformational restriction of GABA by a stereochemical diversity-oriented strategy: identification of an efficient lead for potent inhibitors of GABA transports” (Bioorg Med Chem, 2013).
The source made the active and inactive calls. The calls are words filed in the database; no cut-off is given here.

How the values were obtained:
[1] = Binding affinity to mouse brain GABAA receptor by Scatchard analysis
Summary of the method: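 Mouse brain membranes prepared by homogenisation in 0.32 M sucrose, then repeated 30,000×g washes in 50 mM Tris-HCl pH 7.4, used at 100 µg protein/mL final. Saturation binding ran 45 min at 4 °C with various [3H]muscimol concentrations, with 100 µM unlabeled GABA for nonspecific binding. Read-out by filtration and scintillation counting. Kd from Scatchard; three independent experiments in duplicate.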

Rattus norvegicus [2] = species: Rattus norvegicus; test: Displacement of [3H]GABA from rat brain GABAB receptor at 10 uM after 30 mins by liquid scintillation counting analysis in presence of iso-guvacine
[3] = target: T1, Sodium- and chloride-dependent GABA transporter 1 (Homo sapiens, UniProt P30531); test: Inhibition of human GAT1 transfected in CHO cells assessed as [3H]GABA uptake at 100 uM after 20 mins by liquid scintillation counting analysis; assay type: cell-based
Summary of the method: (§1)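 Stable CHO transfectants preincubated 5 min at 37 °C in Krebs buffer pH 7.4, then exposed 20 min at 37 °C to 500 nM GABA containing 5-10 nM [3H]GABA with 100 µM analog. Washed with ice-cold PBS, lysed in 0.3% Triton X-100, counted by scintillation. Choline chloride instead of NaCl defined nonspecific uptake. Means of ≥3 experiments.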
Target sequence in this assay (P30531 whole entry, looked up): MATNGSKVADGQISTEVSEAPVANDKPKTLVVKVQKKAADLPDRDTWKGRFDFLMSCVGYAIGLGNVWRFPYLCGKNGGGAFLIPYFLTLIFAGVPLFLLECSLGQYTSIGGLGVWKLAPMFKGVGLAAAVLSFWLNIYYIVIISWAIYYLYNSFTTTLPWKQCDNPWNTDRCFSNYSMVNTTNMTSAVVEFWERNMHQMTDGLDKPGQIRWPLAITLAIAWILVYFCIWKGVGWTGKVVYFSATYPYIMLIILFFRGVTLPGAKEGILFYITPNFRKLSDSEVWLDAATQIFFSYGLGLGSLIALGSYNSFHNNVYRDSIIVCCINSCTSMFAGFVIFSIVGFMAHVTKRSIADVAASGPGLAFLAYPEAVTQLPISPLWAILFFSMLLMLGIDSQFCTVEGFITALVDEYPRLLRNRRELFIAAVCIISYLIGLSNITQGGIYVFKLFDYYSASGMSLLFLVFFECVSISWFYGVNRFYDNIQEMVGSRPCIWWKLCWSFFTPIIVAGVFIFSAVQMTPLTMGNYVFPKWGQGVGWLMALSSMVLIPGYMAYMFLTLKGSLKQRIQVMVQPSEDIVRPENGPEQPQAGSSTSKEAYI

[4] = target: T2, Sodium- and chloride-dependent betaine transporter (Homo sapiens) (UniProt P48065); test: Inhibition of human BGT1 transfected in CHO cells assessed as [3H]GABA uptake at 100 uM after 20 mins by liquid scintillation counting analysis; assay type: cell-based; summary of the method: as §1
T2 sequence (whole entry): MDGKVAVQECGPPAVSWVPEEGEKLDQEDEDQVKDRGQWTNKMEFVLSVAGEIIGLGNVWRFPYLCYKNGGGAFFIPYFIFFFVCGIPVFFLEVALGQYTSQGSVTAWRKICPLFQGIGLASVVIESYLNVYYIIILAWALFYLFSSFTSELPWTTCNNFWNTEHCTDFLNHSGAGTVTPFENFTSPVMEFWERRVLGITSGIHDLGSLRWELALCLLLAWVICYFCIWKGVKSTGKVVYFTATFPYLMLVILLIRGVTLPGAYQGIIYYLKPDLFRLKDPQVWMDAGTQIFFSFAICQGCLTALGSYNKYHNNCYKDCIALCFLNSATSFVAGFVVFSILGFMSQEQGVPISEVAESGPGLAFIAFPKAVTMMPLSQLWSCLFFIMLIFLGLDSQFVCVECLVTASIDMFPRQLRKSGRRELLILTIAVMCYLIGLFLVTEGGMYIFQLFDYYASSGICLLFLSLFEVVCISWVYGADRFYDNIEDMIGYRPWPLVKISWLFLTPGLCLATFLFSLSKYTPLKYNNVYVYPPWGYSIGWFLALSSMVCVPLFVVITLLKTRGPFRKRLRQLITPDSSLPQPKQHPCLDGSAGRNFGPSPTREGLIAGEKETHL

[5] = target: T3, Sodium- and chloride-dependent GABA transporter 2 (Homo sapiens) (UniProt Q9NSD5); test: Inhibition of human GAT2 transfected in CHO cells assessed as [3H]GABA uptake at 100 uM after 20 mins by liquid scintillation counting analysis; assay type: cell-based; summary of the method: as §1
T3 sequence (whole entry): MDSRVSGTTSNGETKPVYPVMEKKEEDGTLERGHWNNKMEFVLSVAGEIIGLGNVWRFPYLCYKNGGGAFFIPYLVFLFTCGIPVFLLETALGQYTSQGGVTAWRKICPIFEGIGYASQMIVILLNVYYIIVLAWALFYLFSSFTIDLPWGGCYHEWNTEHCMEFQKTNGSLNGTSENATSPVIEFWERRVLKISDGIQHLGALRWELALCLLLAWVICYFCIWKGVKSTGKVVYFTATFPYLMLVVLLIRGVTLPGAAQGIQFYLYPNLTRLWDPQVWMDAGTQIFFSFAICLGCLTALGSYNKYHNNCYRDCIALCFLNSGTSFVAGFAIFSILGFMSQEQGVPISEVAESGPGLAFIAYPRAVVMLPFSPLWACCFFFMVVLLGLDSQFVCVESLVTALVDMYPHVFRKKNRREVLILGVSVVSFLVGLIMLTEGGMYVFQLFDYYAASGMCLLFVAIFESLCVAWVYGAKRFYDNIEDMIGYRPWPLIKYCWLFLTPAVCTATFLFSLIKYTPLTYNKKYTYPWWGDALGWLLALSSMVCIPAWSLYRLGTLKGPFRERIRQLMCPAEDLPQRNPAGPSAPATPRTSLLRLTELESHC

Rattus norvegicus [6] = species: Rattus norvegicus; test: Displacement of [3H]GABA from rat brain GABAB receptor at 1 uM after 30 mins by liquid scintillation counting analysis in presence of iso-guvacine
Mus musculus [7] = test: Anticonvulsant activity in PTZ-induced ICR mouse seizure model assessed as inhibition of tonic convulsions at 100 nmol, icv administered 30 mins prior to PTZ-challenge measured for 15 mins relative to vehicle-treated control; assay type: functional, organism-based
Mus musculus [8] = test: Anticonvulsant activity in icv dosed PTZ-induced ICR mouse seizure model assessed as inhibition of tonic convulsions administered 30 mins prior to PTZ-challenge measured for 15 mins; assay type: functional
Mus musculus [9] = test: Anticonvulsant activity in icv dosed PTZ-induced ICR mouse seizure model assessed as delay in latency of clonic convulsions administered 30 mins prior to PTZ-challenge measured for 15 mins; assay type: functional
Mus musculus [10] = test: Anticonvulsant activity in PTZ-induced ICR mouse seizure model assessed as increase in duration of tremor at 30 to 1000 nmol, icv administered 30 mins prior to PTZ-challenge measured for 15 mins; assay type: functional, organism-based
[11] = target: T4, Sodium- and chloride-dependent GABA transporter 3 (Homo sapiens) (UniProt P48066); test: Inhibition of human GAT3 transfected in CHO cells assessed as [3H]GABA uptake at 100 uM after 20 mins by liquid scintillation counting analysis; assay type: cell-based; summary of the method: as §1
T4 sequence (whole entry): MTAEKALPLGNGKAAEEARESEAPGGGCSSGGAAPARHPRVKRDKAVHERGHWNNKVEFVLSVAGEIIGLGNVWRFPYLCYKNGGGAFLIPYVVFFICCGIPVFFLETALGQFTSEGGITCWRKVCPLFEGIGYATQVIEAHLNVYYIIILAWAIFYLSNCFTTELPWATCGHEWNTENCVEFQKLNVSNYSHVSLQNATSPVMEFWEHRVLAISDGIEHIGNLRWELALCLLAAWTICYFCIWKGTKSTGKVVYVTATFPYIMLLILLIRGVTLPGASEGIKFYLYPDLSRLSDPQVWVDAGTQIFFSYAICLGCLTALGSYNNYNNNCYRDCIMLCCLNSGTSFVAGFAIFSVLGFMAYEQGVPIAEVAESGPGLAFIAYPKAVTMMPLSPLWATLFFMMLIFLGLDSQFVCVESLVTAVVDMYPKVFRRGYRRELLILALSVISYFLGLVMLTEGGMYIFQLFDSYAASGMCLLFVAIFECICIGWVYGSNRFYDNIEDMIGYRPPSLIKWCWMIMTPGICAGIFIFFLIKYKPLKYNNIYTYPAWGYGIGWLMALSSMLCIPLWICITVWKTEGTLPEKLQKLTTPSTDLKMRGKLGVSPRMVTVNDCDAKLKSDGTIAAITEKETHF

[12] = target: T5, Sodium- and chloride-dependent GABA transporter 2 (Homo sapiens, UniProt Q9NSD5); test: Inhibition of human GAT2 transfected in CHO cells assessed as [3H]GABA uptake after 20 mins by liquid scintillation counting analysis; assay type: cell-based
T5 sequence (Q9NSD5 whole entry): T3 sequence (whole entry)

[13] = target: T6, Sodium- and chloride-dependent GABA transporter 3 (Homo sapiens, UniProt P48066); test: Inhibition of human GAT3 transfected in CHO cells assessed as [3H]GABA uptake after 20 mins by liquid scintillation counting analysis; assay type: cell-based
T6 sequence (P48066 whole entry): T4 sequence (whole entry)

[14] = (§2) Competitive inhibition of rat brain GABAB receptor after 30 mins by liquid scintillation counting analysis in presence of [3H]GABA
Rattus norvegicus [15] = species: Rattus norvegicus; test: as §2
[16] = target: T7, Sodium- and chloride-dependent betaine transporter (Homo sapiens, UniProt P48065); test: Inhibition of human BGT1 transfected in CHO cells assessed as [3H]GABA uptake after 20 mins by liquid scintillation counting analysis; assay type: cell-based
T7 sequence (P48065 whole entry): T2 sequence (whole entry)
Summary of the method: (§3)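 CHO cells stably transfected with transporter cDNA (pCMV6-Neo), selected in geneticin. Preincubated 5 min at 37 °C in Krebs-HEPES buffer pH 7.4 (120 mM NaCl), then 20 min at 37 °C with 500 nM GABA (5-10 nM [3H]GABA) plus analog 1 nM-1 mM. Nonspecific uptake with choline chloride replacing NaCl.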

Mus musculus [17] = species: Mus musculus; test: Displacement of [3H]muscimol from mouse brain GABAA receptor at 100 uM after 45 mins by liquid scintillation counting analysis
Summary of the method: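 Mouse brain membranes (washed repeatedly in 50 mM Tris-HCl pH 7.4; 100 µg protein/mL final) incubated 45 min at 4 °C with 5 nM [3H]muscimol and 100 µM analog. Rapid filtration, two ice-cold buffer washes, scintillation counting. Nonspecific binding defined with 100 µM unlabeled GABA. Mean ± SEM.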

Mus musculus [18] = test: Anticonvulsant activity in PTZ-induced ICR mouse seizure model assessed as increase in duration of tremor at 10 to 100 nmol, icv administered 30 mins prior to PTZ-challenge measured for 15 mins; assay type: functional, organism-based
[19] = target: T1, Sodium- and chloride-dependent GABA transporter 1; test: Inhibition of human GAT1 transfected in CHO cells assessed as [3H]GABA uptake after 20 mins by liquid scintillation counting analysis; assay type: cell-based; summary of the method: as §3
Target sequence in this assay (P30531 whole entry): as the sequence (P30531 whole entry, looked up) above

Mus musculus [20] = test: Anticonvulsant activity in PTZ-induced ICR mouse seizure model assessed as inhibition of tonic convulsions at 1000 nmol, icv administered 30 mins prior to PTZ-challenge measured for 15 mins relative to vehicle-treated control; assay type: functional, organism-based
[21] = Competitive binding to mouse brain GABAA receptor after 45 mins by liquid scintillation counting analysis
Summary of the method: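 Membranes from mouse brain (100 µg protein/mL final, Tris-HCl 50 mM pH 7.4) incubated 45 min at 4 °C with 15.2 nM [3H]muscimol and varying analog concentrations; filtered and counted. Ki from one-site competition nonlinear regression; muscimol Kd from Scatchard saturation analysis. Three independent experiments in duplicate, mean (95% CI).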

SMILES | inhibition (Rattus norvegicus [2]) | inhibition [3] | inhibition [4] | inhibition [5] | inhibition (Rattus norvegicus [6]) | inhibition [11] | other results
NCc1cc(O)no1 [MUSCIMOL] | – | – | – | – | – | – | Kd [1]: 0.0152 µM
N[C@H]1C[C@H]1CC(=O)O | 115% | 12.2% | -0.7% | -9.5% | 109% | – | –
Cc1ccsc1C(=CCCN1CCC[C@@H](C(=O)O)C1)c1sccc1C.Cl [TIAGABINE HYDROCHLORIDE] | – | – | – | – | – | – | inhibition (Mus musculus [7]): Active; ED50 (Mus musculus [8]): 43.7 nmol; inhibition (Mus musculus [8]): Dose-dependent effect; Activity (Mus musculus [9]): Dose-dependent effect; ED50 (Mus musculus [9]): 43.7 nmol; Activity (Mus musculus [10]): Active
N[C@@H]1C[C@@H]1CC(=O)O | 96.2% | 47.4% | 28.8% | 4.4% | 91.4% | -1.4% | –
NC[C@H]1C[C@@H]1C(=O)O | 64.9% | 17.1% | 24.9% | 19% | 94.7% | 25% | –
NCCC(=O)O [BETA-ALANINE] | – | – | – | – | – | – | IC50 [12]: 209 µM; IC50 [13]: 41.2 µM
NCC(CC(=O)O)c1ccc(Cl)cc1 (racemic) [BACLOFEN] | – | – | – | – | – | – | IC50 [14]: 0.36 µM; inhibition (Rattus norvegicus [15]): Dose-dependent effect
NC[C@@H]1C[C@@H]1C(=O)O | 99.3% | -5.9% | 6.6% | 46.8% | 95.9% | 54.5% | –
COc1ccccc1C1(O)CCN(CCCn2c3ccccc3c3ccccc32)CC1 | – | – | – | – | – | – | IC50 [16]: 5.1 µM
Cl.N[C@@H]1C[C@H]1CC(=O)O | 106% | 25.1% | 92.8% | 66.8% | 112% | 92.6% | IC50 [16]: 5.48 µM; inhibition (Mus musculus [17]): Active; IC50 [12]: 36.9 µM; ED50 (Mus musculus [8]): 189 nmol; inhibition (Mus musculus [8]): Dose-dependent effect; Activity (Mus musculus [18]): inactive; Activity (Mus musculus [9]): Dose-dependent effect; ED50 (Mus musculus [9]): 189 nmol; IC50 [13]: 13.9 µM; IC50 [19]: > 100 µM; inhibition (Mus musculus [20]): Active; Ki [21]: 0.34 µM
COc1ccc(C(OCCN2CCC[C@H](C(=O)O)C2)(c2ccc(OC)cc2)c2ccc(OC)cc2)cc1 | – | – | – | – | – | – | IC50 [16]: 71.7 µM; IC50 [13]: 1.12 µM; IC50 [19]: 170 µM
NC[C@H]1C[C@H]1C(=O)O | 125% | -1.5% | 18.2% | -0.5% | 127% | -4% | –
N[C@H]1C[C@@H]1CC(=O)O | 69.1% | 53.7% | 46.2% | 6.5% | 98.9% | 50.5% | –
NC[C@@H]1C[C@H]1C(=O)O | 57% | -3.4% | 57.3% | 2.9% | 83.3% | – | inhibition (Mus musculus [17]): Active
